Assay outcomes as filed in PubChem BioAssay.
m5-HT2A agonist: agonists of mouse serotonin 5-HT2A receptor (HTR2A). actives 0.66% (n = 360,000). activation, % at 7.6 µM. CHO-K1 mHTR2A beta-arrestin complementation, luminescence; percent of 30 µM serotonin response;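 active = activation above a run cutoff, the mean activation of all tested compounds plus 3 SD, cut at about 14% in these data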;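 note: 0% = plate median of compound wells and 100% = 30 µM serotonin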
APJ agonist: agonists of human APJ apelin receptor | CHO-K1 APJ PathHunter beta-arrestin, luminescence; 0% DMSO wells, 100% apelin | actives 0.11% (n = 330,000) | P35414 | activation, % at 20 µM;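 active = activation more than six SD over the plate average, tested at 20 µM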;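 note: 0% = DMSO alone and 100% = apelin-13 at 10 nM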
Target sequence (P35414 whole entry, looked up): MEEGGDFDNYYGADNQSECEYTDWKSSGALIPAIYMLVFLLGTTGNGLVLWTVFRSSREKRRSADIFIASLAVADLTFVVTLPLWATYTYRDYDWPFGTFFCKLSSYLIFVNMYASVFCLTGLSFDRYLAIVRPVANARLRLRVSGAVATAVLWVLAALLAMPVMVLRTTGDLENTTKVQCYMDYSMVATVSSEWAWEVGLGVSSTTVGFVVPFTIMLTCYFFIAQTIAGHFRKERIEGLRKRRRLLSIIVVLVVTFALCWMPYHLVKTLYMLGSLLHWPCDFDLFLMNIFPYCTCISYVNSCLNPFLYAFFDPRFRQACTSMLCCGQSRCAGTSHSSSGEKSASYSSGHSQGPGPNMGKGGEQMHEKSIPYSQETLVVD
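Test system: CHO-K1 APJ beta-arrestin complementation cell line. Amount: cell density 1000 per well. Controls: DMSO negative, 10 nM Apelin-13 positive. Signal: luminescent beta-gal fragment complementation, chemiluminescent substrate. Read-out basis: agonist-driven arrestin binding to APJ. Timing: compound stimulation 90 min at 25 °C, detection 60 min.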
APJ antagonist: blocks the human apelin receptor APJ; P35414; CHO-K1 APJ beta-arrestin complementation, luminescence; inhibition, % at 20 µM; actives 0.32% (n = 330,000); AID 2521;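 active = inhibition above about 40% at 20 µM, limit read from the data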;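 note: cells challenged with 10 nM apelin-13 agonist together with compound; plate controls were apelin-13 plus DMSO wells for no effect and DMSO wells lacking apelin-13 for full effect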
CCR6 antagonist: CCR6 (human) receptor antagonism | P51684 | inhibition, % at 20 µM | AID 493098 | CHO-K1 CCR6 PathHunter beta-arrestin, luminescence, CCL20-stimulated | actives 0.49% (n = 340,000);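 active = compounds whose inhibition of the agonist-driven luminescence signal at 20 µM reaches about 50%, limit read from the data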;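 note: cells stimulated with CCL20 at 14 nM final; plate controls were DMSO with CCL20 for no effect and DMSO without agonist for full effect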
EBI2 block: EBI2 (human) antagonism; P32249; EBI2 beta-arrestin recruitment, luminescence, 7a,25-OHC stimulated; inhibition, % at 5 µM; actives 0.81% (n = 360,000); in the data active = inhibition above about 38%;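 note: enzyme fragment complementation signal reports receptor beta-arrestin coupling in cells; 0% = agonist plus DMSO wells and 100% = wells without agonist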
CXCR6 block: blocks human CXCR6 beta-arrestin recruitment | CHO-K1 PathHunter CXCR6 beta-arrestin, luminescence | actives 0.36% (n = 360,000) | inhibition, % at 20 µM; in the data active = inhibition above about 34%, passing the limit was not always enough;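 note: antagonist mode with CXCL16 agonist at 10 nM final; 0% = 10 nM CXCL16 with DMSO and 100% = unstimulated wells without agonist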
OPRM1 ag: activates human mu opioid receptor in HTR2A counterscreen | shares compounds with m5-HT2A agonist | U2OS OPRM1 beta-arrestin PathHunter, luminescence; DMSO 0%, DAMGO 9.3 µM 100% | activation, % at 9.3 µM | AID 624380 | actives 5.3% (n = 2,300);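 active = mean activation above the mean of DMSO-only wells plus 3 SD, cut at about 0.5% in these data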
HTR2A ag conf: mouse HTR2A agonism confirmed. shares compounds with m5-HT2A agonist. CHO-K1 PathHunter beta-arrestin recruitment, luminescence; DMSO 0%, 30 µM serotonin 100%. activation, % at 7.6 µM. actives 19% (n = 2,300). AID 624381;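 active = mean activation across triplicates above the hit threshold derived in the original primary screen, cut at about 15% in these data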
* = called active by the depositor; · = no result shown. This is a sample that favours compounds with a hit; in the whole collection about 2.1% have one here.

SMILES	m5-HT2A agonist	APJ agonist	APJ antagonist	CCR6 antagonist	EBI2 block	CXCR6 block	OPRM1 ag	HTR2A ag conf
CCOc1ccc(NS(=O)(=O)c2c(C)nc3sc(CC)nn3c2=O)cc1	2	1	-31	-5	-3	-9	·	·
CC(C)c1ccc(N(CCc2ccccn2)C(=O)C(C)(C)C)cc1	7	-2	10	13	-21	-2	·	·
O=C(Cn1cncn1)N/N=C/c1ccncc1	23*	-2	-15	4	-8	4	0	3
CC(C)Oc1ccc(C(=O)Nc2ccc(N3CCN(C(=O)c4ccco4)CC3)cc2)cc1	15*	1	28	2	3	-7	0	-2
CC(=O)Nc1ccc(NC(=O)COC(=O)C2CCCCC2)cc1	-1	0	-6	0	-20	5	·	·
COc1ccc(CN2CCN(c3ncccn3)CC2)c(C)c1C	34*	-1	0	17	5	12	0	130*
COc1cc(/C=N/OCC(=O)NC2CCCCC2)ccc1OCc1ccccc1	0	-2	0	7	9	-4	·	·
CN(C)c1ccc(O)c2c1CC1CC3[C@@H](N(C)C)C(=O)C(C(N)=O)C(=O)[C@]3(O)C(=O)C1C2=O (some centres not stated)	67*	0	2	10	-3	-17	0	153*
NC(=S)NN=Cc1nccc2c(C(F)(F)F)cccc12	5	·	·	·	12	36	·	·
COc1ccccc1-c1c(C(F)(F)F)oc2cc(OS(C)(=O)=O)ccc2c1=O	26*	-5	-7	-1	-24	-10	0	-2
CC(C)(C)OC(=O)NC1CC2CCCC(C1)N2Cc1ccccc1 (configuration not stated)	-1	-2	5	-10	7	-1	·	·
COc1cc2[nH]c(C)c(-c3ccccc3)c(=O)c2cc1Cl	25*	·	·	·	-72	-3	-1	14*
C=C1CC2C3CC[C@@]4(OCOC45COCO5)[C@@]3(C)C(O)CC2[C@@]2(C)CCC(=O)C=C12 (some centres not stated)	15*	5	-4	3	5	-11	-1	-1
CCSc1cc(C)nc2ncnn12	10	-3	15	-8	3	-3	·	·
CCOCC(=O)Nc1nc2ccc(C)cc2s1	-1	-6	6	13	5	-7	·	·
C/C=C(\C)CN1CCN(c2ccccc2)CC1	14	-4	21	-8	-5	-1	·	·
Cc1noc(C)c1S(=O)(=O)N1CCC(C(=O)N2CCC(N3CCCCC3)CC2)CC1	34*	-5	1	9	-2	0	0	-4
Cc1ccc2nc(C3CCCCC3)c(Cc3ccsc3)n2c1	-5	·	·	·	13	-1	·	·
CCOC(=O)c1oc2ccc(/C=N/O)c(Cl)c2c1C	3	-4	-6	1	-3	3	·	·
c1ccc(C2CCC(N3CCN(c4ccccc4)CC3)CC2)cc1 (configuration not stated)	-4	0	12	6	5	6	·	·
Cc1c(C(=O)CN2CCN(c3ccccc3)CC2)c2ccccc2n1C	2	-3	1	9	2	4	·	·
CC(CCc1ccccc1)NC(=O)CN1CCc2ccccc2C1 (configuration not stated)	25*	0	-20	12	-7	-2	-1	60*
Cn1c(C(=O)NN)cc2cc(OCc3ccccc3)ccc21	-5	5	-19	-9	1	-4	·	·
Cc1ccsc1/C=N/NC(=O)CNC(=O)c1ccc(S(=O)(=O)N(C)C)cc1	-1	-1	14	16	8	0	·	·
O=C1CN(C(=O)NCC(=O)N[C@@H](Cc2ccccc2)C(=O)O)c2ccccc2N1	4	-1	6	5	-3	0	·	·
SMILES	m5-HT2A agonist	APJ agonist	APJ antagonist	CCR6 antagonist	EBI2 block	CXCR6 block	OPRM1 ag	HTR2A ag conf
CC(C)c1nc2sc3c(=S)nc[nH]c3c2c2c1CCC2	16*	-4	-2	4	10	-7	-1	-1
Oc1ccccc1-c1nc(NCC2CCCO2)c2ccccc2n1 (configuration not stated)	-1	-2	4	-14	-2	-9	·	·
O=C(C[n+]1ccccc1)N1CCCc2ccccc21	20*	-2	4	0	-7	7	0	2
Cc1c(NC(=O)CN2C(=O)c3ccc([N+](=O)[O-])cc3C2=O)c(=O)n(-c2ccccc2)n1C	17*	-3	5	-8	-2	7	-1	-3
COc1ccc(NC(=O)c2cc([N+](=O)[O-])ccc2O)cc1	15*	-3	22	10	6	-8	-1	-3
COc1cccc(NC(=O)CN(C)C(=O)C(C)Sc2ccccc2)c1 (configuration not stated)	1	8	-14	-7	-8	-8	·	·
O=C(NCCc1c[nH]c2ccccc12)C1CCN(S(=O)(=O)c2ccc(F)cc2)CC1	4	-1	0	13	33	-3	·	·
CCC(=O)NCc1csc(-c2cccs2)n1	39*	-5	13	9	-13	-4	-1	-2
CCCCCC1C(=O)C[C@@H]2CCN3C(=O)CCC[C@H]1[C@H]23 (some centres not stated)	17*	·	·	14	-8	7	-1	-3
c1ccc2cc(CN3CCOCC3)ccc2c1	20*	-6	6	15	-10	-2	-1	-4
c1ccc(OCCN2CCNCC2)cc1	3	·	·	6	8	-2	·	·
O=C(NC1=C(Nc2ccc(Cl)cc2)C(=O)c2ccccc2C1=O)c1ccccc1	1	3	-55	6	-14	0	·	·
C[C@H]1CN([C@@H](C)CO)C(=O)c2cc(/C=C/c3ccccc3)cnc2O[C@H]1CN(C)C(=O)c1cccc(F)c1	17*	·	·	·	3	1	-1	-8
COC(=O)[C@]12CCCCC=C1N(Cc1ccccc1)C(=O)[C@H](CC(=O)N1CCSCC1)C2	1	·	·	·	0	7	·	·
O=[N+]([O-])c1cc2ncccc2c2ncccc12	15*	·	·	·	-13	-12	0	-4
